Key:
Rattus norvegicus [1] = assay: In vivo deiodination in 1 hour after administration of compound; assay type: functional
Summary of the method: (§1)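 In immature female Fischer rats given 3 μCi (111 kBq) of 125I-steroid iv, deiodination was estimated from thyroid PDK at 1, 2 or 5 h, or at 2 h with 60 μg co-injected estradiol. Thyroid uptake after [125I]NaI injection at the same time interval was taken as 100%.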

Rattus norvegicus [2] = assay: In vivo deiodination in 2 hour after administration of compound; assay type: functional; summary of the method: as §1
Rattus norvegicus [3] = assay: In vivo deiodination in 2 hour after administration of compound in presence of 60 microg of estradiol; assay type: functional; summary of the method: as §1
Rattus norvegicus [4] = assay: In vivo deiodination in 5 hr after administration of compound; assay type: functional; summary of the method: as §1
Rattus norvegicus [5] = assay: Mean uptake in adrenals 1 hr after intravenous injection of 3 microCi (111 kBq) of the compound; assay type: functional, Adrenal gland
Summary of the method: (§2)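 Immature female Fischer rats (24 days old, 55-60 g) had free access to food and water. They were warmed under an infrared lamp, then given 200 μL HPLC-purified 125I-labeled steroid (3 μCi, 111 kBq) in saline with 9% ethanol and 1% Tween 80 via the lateral tail vein. Where stated, 60 μg unlabeled estradiol was co-injected. Rats were killed at 1, 2 or 5 h. Tissues were KCl-washed, blotted, weighed and gamma-counted against a reference of the injectate. Results are PDK (% dose × kg/g), mean and SD of three rats.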

Rattus norvegicus [6] = assay: Mean uptake in adrenals 2 hr after intravenous injection of 3 microCi (111 kBq); assay type: functional, Adrenal gland; summary of the method: as §2
Rattus norvegicus [7] = species on record: Rattus norvegicus; assay: Effect of Co-injection with estradiol on the uterus to blood ratio (Co-injected with 60 microg of estradiol (E2)); assay type: functional
Summary of the method: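 Immature female Fischer rats (24 days, 55-60 g) received 3 μCi (111 kBq) 125I-labelled steroid iv via the lateral tail vein, in 200 μL 9% ethanol-saline with 1% Tween 80, co-injected with 60 μg unlabelled estradiol. Killed at 2 h. Uterus and blood were KCl-washed and gamma-counted as PDK. Ratio is the mean of three rats; % change is versus tracer-only animals.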

Rattus norvegicus [8] = assay: Mean uptake in uterus 2 hr after intravenous injection of 3 microCi (111 kBq); assay type: functional
Summary of the method: (§3)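 Immature female Fischer rats (24 days old, 55-60 g), food and water free. 3 μCi (111 kBq) HPLC-purified 125I-labeled steroid given iv via lateral tail vein in 200 μL saline containing 9% ethanol and 1% Tween 80; receptor-saturation group co-injected with 60 μg unlabeled estradiol. Sacrificed at set times; uterus washed with 0.154 M KCl, blotted, weighed, gamma counted against injected reference; expressed as PDK (% dose × kg/g), mean of three rats.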

Rattus norvegicus [9] = assay: Mean uptake in uterus 2 hr after intravenous injection of 3 uM Ci (111 kBq) in presence of 60 ug coinjected estradiol; assay type: functional; summary of the method: as §3
Rattus norvegicus [10] = assay: Mean uptake in uterus 1 hr after intravenous injection of 3 microCi (111 kBq) of the compound; assay type: functional; summary of the method: as §2
Rattus norvegicus [11] = assay: Mean uptake in uterus 5 hr after intravenous injection of 3 microCi (111 kBq); assay type: functional; summary of the method: as §3
Rattus norvegicus [12] = assay: Mean uptake in blood 5 hr after intravenous injection of 3 microCi (111 kBq); assay type: functional; summary of the method: as §2
Rattus norvegicus [13] = assay: Mean uptake in adrenals 2 hr after intravenous injection of 3 microCi (111 kBq) in presence of 60 ug coinjected estradiol; assay type: functional, Adrenal gland; summary of the method: as §2
Rattus norvegicus [14] = assay: Mean uptake in adrenals 5 hr after intravenous injection of 3 microCi (111 kBq); assay type: functional, Adrenal gland; summary of the method: as §2
Rattus norvegicus [15] = assay: Mean uptake in blood 1 hr after intravenous injection of 3 microCi (111 kBq) of the compound; assay type: functional; summary of the method: as §2
Rattus norvegicus [16] = assay: Mean uptake in blood 2 hr after intravenous injection of 3 microCi (111 kBq); assay type: functional; summary of the method: as §2
Rattus norvegicus [17] = assay: Mean uptake in blood 2 hr after intravenous injection of 3 microCi (111 kBq) in presence of 60 ug coinjected estradiol; assay type: functional; summary of the method: as §2
Rattus norvegicus [18] = assay: Mean uptake in brain 1 hr after intravenous injection of 3 microCi (111 kBq) of the compound; assay type: functional; summary of the method: as §2
Rattus norvegicus [19] = assay: Mean uptake in brain 2 hr after intravenous injection of 3 microCi (111 kBq); assay type: functional; summary of the method: as §2
Rattus norvegicus [20] = assay: Mean uptake in brain 2 hr after intravenous injection of 3 uM Ci (111 kBq) in presence of 60 ug coinjected estradiol; assay type: functional; summary of the method: as §2
Rattus norvegicus [21] = assay: Mean uptake in kidneys 1 hr after intravenous injection of 3 microCi (111 kBq) of the compound; assay type: functional; summary of the method: as §2
Rattus norvegicus [22] = assay: Mean uptake in kidneys 2 hr after intravenous injection of 3 microCi (111 kBq); assay type: functional; summary of the method: as §2
Rattus norvegicus [23] = assay: Mean uptake in kidneys 2 hr after intravenous injection of 3 microCi (111 kBq) in presence of 60 ug coinjected estradiol; assay type: functional, Kidney; summary of the method: as §2
Rattus norvegicus [24] = assay: Mean uptake in kidneys 5 hr after intravenous injection of 3 microCi (111 kBq); assay type: functional; summary of the method: as §2
Rattus norvegicus [25] = assay: Mean uptake in liver 2 hr after intravenous injection of 3 microCi (111 kBq); assay type: functional; summary of the method: as §2
Rattus norvegicus [26] = assay: Mean uptake in ovaries 2 hr after intravenous injection of 3 uM Ci (111 kBq) in presence of 60 ug coinjected estradiol; assay type: functional, Female gonad; summary of the method: as §2
Rattus norvegicus [27] = assay: Mean uptake in ovaries 5 hr after intravenous injection of 3 microCi (111 kBq); assay type: functional, Female gonad; summary of the method: as §2
Rattus norvegicus [28] = assay: Mean uptake in spleen 1 hr after intravenous injection of 3 microCi (111 kBq) of the compound; assay type: functional; summary of the method: as §2
Rattus norvegicus [29] = assay: Mean uptake in spleen 2 hr after intravenous injection of 3 uM Ci (111 kBq); assay type: functional; summary of the method: as §2
Rattus norvegicus [30] = assay: Mean uptake in spleen 2 hr after intravenous injection of 3 uM Ci (111 kBq) in presence of 60 ug coinjected estradiol; assay type: functional; summary of the method: as §2
Rattus norvegicus [31] = assay: Mean uptake in spleen 5 hr after intravenous injection of 3 microCi (111 kBq); assay type: functional; summary of the method: as §2
Rattus norvegicus [32] = assay: Mean uptake in thyroid 2 hr after intravenous injection of 3 microCi (111 kBq); assay type: functional, Thyroid gland; summary of the method: as §2
Rattus norvegicus [33] = assay: Mean uptake in thyroid 2 hr after intravenous injection of 3 microCi (111 kBq) in presence of 60 ug coinjected estradiol; assay type: functional, Thyroid gland; summary of the method: as §2
Rattus norvegicus [34] = assay: Mean uptake in thyroid 1 hr after intravenous injection of 3 microCi (111 kBq) of the compound; assay type: functional, Thyroid gland; summary of the method: as §2
Rattus norvegicus [35] = assay: Mean uptake in liver 2 hr after intravenous injection of 3 microCi (111 kBq) in presence of 60 ug coinjected estradiol; assay type: functional; summary of the method: as §2
Rattus norvegicus [36] = assay: Mean uptake in liver 5 hr after intravenous injection of 3 microCi (111 kBq); assay type: functional; summary of the method: as §2
Rattus norvegicus [37] = assay: Mean uptake in lungs 1 hr after intravenous injection of 3 microCi (111 kBq) of the compound; assay type: functional; summary of the method: as §2
Rattus norvegicus [38] = assay: Mean uptake in lungs 2 hr after intravenous injection of 3 microCi (111 kBq); assay type: functional; summary of the method: as §2
Rattus norvegicus [39] = assay: Mean uptake in lungs 2 hr after intravenous injection of 3 microCi (111 kBq) in presence of 60 ug coinjected estradiol; assay type: functional; summary of the method: as §2
Rattus norvegicus [40] = assay: Mean uptake in lungs 5 hr after intravenous injection of 3 microCi (111 kBq); assay type: functional; summary of the method: as §2
Rattus norvegicus [41] = assay: Mean uptake in muscle 1 hr after intravenous injection of 3 microCi (111 kBq) of the compound; assay type: functional, Muscle tissue; summary of the method: as §2
Rattus norvegicus [42] = assay: Mean uptake in muscle 2 hr after intravenous injection of 3 microCi (111 kBq); assay type: functional, Muscle tissue; summary of the method: as §2
Rattus norvegicus [43] = assay: Mean uptake in muscles 5 hr after intravenous injection of 3 microCi (111 kBq); assay type: functional, Muscle tissue; summary of the method: as §2
Rattus norvegicus [44] = assay: Mean uptake in ovaries 1 hr after intravenous injection of 3 microCi (111 kBq) of the compound; assay type: functional, Female gonad; summary of the method: as §2
Rattus norvegicus [45] = assay: Mean uptake in ovaries 2 hr after intravenous injection of 3 microCi (111 kBq); assay type: functional, Female gonad; summary of the method: as §2
Rattus norvegicus [46] = assay: Mean uptake in liver 1 hr after intravenous injection of 3 microCi (111 kBq) of the compound; assay type: functional; summary of the method: as §2

## C[C@]12CC[C@@H]3c4ccc(O)cc4CC[C@H]3[C@@H]1CC[C@@]2(O)/C=C\[125I]
Rattus norvegicus [1]
  Deiodination: 3.8%
Rattus norvegicus [2]
  Deiodination: 2.8%
Rattus norvegicus [3]
  Deiodination: 3.7%
Rattus norvegicus [4]
  Deiodination: 17%
Rattus norvegicus [5]
  PDK: 154
Rattus norvegicus [6]
  PDK: 67
Rattus norvegicus [7]
  Change: -78%
  Uterus to blood ratio: 3
Rattus norvegicus [8]
  PDK: 166
Rattus norvegicus [9]
  PDK: 41
Rattus norvegicus [10]
  PDK: 228
Rattus norvegicus [11]
  PDK: 106
Rattus norvegicus [12]
  PDK: 17
Rattus norvegicus [13]
  PDK: 77
Rattus norvegicus [14]
  PDK: 23
Rattus norvegicus [15]
  PDK: 16
Rattus norvegicus [16]
  PDK: 12
Rattus norvegicus [17]
  PDK: 14
Rattus norvegicus [18]
  PDK: 34
Rattus norvegicus [19]
  PDK: 11
Rattus norvegicus [20]
  PDK: 14
Rattus norvegicus [21]
  PDK: 58
Rattus norvegicus [22]
  PDK: 32
Rattus norvegicus [23]
  PDK: 29
Rattus norvegicus [24]
  PDK: 20
Rattus norvegicus [25]
  PDK: 84
Rattus norvegicus [26]
  PDK: 36
Rattus norvegicus [27]
  PDK: 50
Rattus norvegicus [28]
  PDK: 19
Rattus norvegicus [29]
  PDK: 11
Rattus norvegicus [30]
  PDK: 10
Rattus norvegicus [31]
  PDK: 9
Rattus norvegicus [32]
  PDK: 3718
Rattus norvegicus [33]
  PDK: 4975
Rattus norvegicus [34]
  PDK: 2547
Rattus norvegicus [35]
  PDK: 83
Rattus norvegicus [36]
  PDK: 57
Rattus norvegicus [37]
  PDK: 44
Rattus norvegicus [38]
  PDK: 25
Rattus norvegicus [39]
  PDK: 26
Rattus norvegicus [40]
  PDK: 18
Rattus norvegicus [41]
  PDK: 24
Rattus norvegicus [42]
  PDK: 10
Rattus norvegicus [43]
  PDK: 5
Rattus norvegicus [44]
  PDK: 116
Rattus norvegicus [45]
  PDK: 85
Rattus norvegicus [46]
  PDK: 148

— ChEMBL document CHEMBL1123977, “Synthesis, receptor binding, and tissue distribution of (17 alpha,20E)- and (17 alpha,20Z)-21-[125I]iodo-19-norpregna-1,3,5(10), 20-tetraene-3,17-diol ” (1988)
